IC50 data for 10 compounds are collected here from ChEMBL document CHEMBL1126703, “Synthesis of 2'-deoxyuridine and 5-fluoro-2'-deoxyuridine derivatives and evaluation in antibody targeting studies” (J Med Chem, 1993).

What all share (type): functional, cell-based
Details in all cases: Homo sapiens

In experiment [1] the test system is T-24. Kind of experiment: Tested for cytotoxicity against antigen negative T-24 bladder carcinoma cells having only 3-5% antigen expression. In a few lines: (§1)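 Cytotoxicity was measured as inhibition of [75Se]selenomethionine uptake in a microplate assay, with cells incubated continuously with drug or conjugate. Antigen-positive 791T osteosarcoma cells carry about 6 × 10⁵ antigens/cell; T-24 bladder carcinoma cells carry about 3–5% of that level. Both lines were grown as monolayers in Eagle's MEM with 10% newborn calf serum and passaged using trypsin (0.25%)/EDTA (0.5%).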

The subject of experiment [2] is 791T cell line. Kind of experiment: Tested for cytotoxicity against antigen positive 791T osteosarcoma cells […]. In outline: as §1
In experiment [3] the test system is T-24. The experiment is described as follows: Tested for cytotoxicity against antigen negative T-24 bladder carcinoma cells having only 3-5% antigen expression; <20% inhibition achieved. In outline:
as §1

Experiment [4] has as its system 791T cell line. Kind of experiment: Tested for cytotoxicity against antigen positive 791T osteosarcoma cells […]; <20% inhibition achieved. In a few lines:
as §1

A further experiment deals with C170. The experiment is described as follows: Tested for cytotoxicity against C170 colorectal carcinoma cell line by [75Se]selenomethionine uptake assay, in vitro.
Experiment [5] deals with T-24. Kind of experiment: Tested for cytotoxicity against antigen negative T-24 bladder carcinoma cells of conjugate H1.11 (Type H3: MSR-28); <20% inhibition achieved. In outline:
as §1

In experiment [6] the test system is T-24. Kind of experiment: Tested for cytotoxicity against antigen negative T-24 bladder carcinoma cells of conjugate AH1.11 (Type H3: MSR-28); 20%-40% inhibition achieved. In a few lines:
as §1

Experiment [7] relates to 791T cell line. Kind of experiment: Tested for cytotoxicity against antigen positive 791T osteosarcoma cells of conjugate H1.11 (Type H3: MSR-28); <20% inhibition achieved. In a few lines:
as §1

Experiment [8] relates to 791T cell line. Kind of experiment: Tested for cytotoxicity against antigen positive 791T osteosarcoma cells of conjugate AH1.11 (Type H3: MSR-28); <20% inhibition achieved. In outline: as §1
Experiment [9] relates to T-24. The experiment is described as follows: Tested for cytotoxicity against antigen negative T-24 bladder carcinoma cells of conjugate H1.11 (Type H1: MSR-33). In a few lines: as §1
Experiment [10] has as its system 791T cell line. The experiment is described as follows: Tested for cytotoxicity against antigen positive 791T osteosarcoma cells of conjugate AH1.11 (Type H1: MSR-33). In a few lines: as §1
In experiment [11] the test system is 791T cell line. Kind of experiment: Tested for cytotoxicity against antigen positive 791T osteosarcoma cells of conjugate H1.11 (Type H1: MSR-33). In outline:
as §1

Experiment [12] has as its system T-24. The experiment is described as follows: Tested for cytotoxicity against antigen negative T-24 bladder carcinoma cells of conjugate AH1.11 (Type H1: MSR-33). In outline:
as §1

The test system of experiment [13] is 791T cell line. Kind of experiment: Tested for cytotoxicity against antigen positive 791T osteosarcoma cells of conjugate H1.11 (Type H2: MSR-26) (less than 20% inhibition achieved). In a few lines:
as §1

Experiment [14] concerns T-24. The experiment is described as follows: Tested for cytotoxicity against antigen negative T-24 bladder carcinoma cells of conjugate AH1.11 (Type H2: MSR-26). In a few lines:
as §1

Experiment [15] has as its system 791T cell line. Kind of experiment: Tested for cytotoxicity against antigen positive 791T osteosarcoma cells […] (49% inhibition achieved at 100 micro g/mL).
Experiment [16] relates to T-24. Kind of experiment: Tested for cytotoxicity against antigen negative T-24 bladder carcinoma cells of conjugate H1.11 (Type H2: MSR-26). In outline:
as §1

Experiment [17] relates to 791T cell line. Kind of experiment: Tested for cytotoxicity against antigen positive 791T osteosarcoma cells of conjugate AH1.11 (Type H2: MSR-26). In outline: as §1
The subject of experiment [18] is 791T cell line. The experiment is described as follows: Tested for cytotoxicity against antigen positive 791T osteosarcoma cells of conjugate H1.11 (Type H2: MSR-26). In a few lines:
as §1

In brackets after ≈: the same amount, converted by molar mass. Several values for one entry are separate records, joined by “and”; a condition that tells them apart may be missing. Equal values may be shown once.

As a reminder, the IC50 is the concentration at which inhibition is half-maximal. High values mean weaker potency, low ones greater potency. `CCOC(=O)CCC(=O)NC[C@H]1O[C@@H](n2cc(F)c(=O)[nH]c2=O)C[C@@H]1O`: the IC50 with T-24 [1] is > 100 µg/mL and > 280 µM; in the experiment with 791T cell line [2], > 100 µg/mL and > 280 µM.

As for `CCOC(=O)c1ccc(NC(=O)[C@H]2O[C@@H](n3cc(F)c(=O)[nH]c3=O)C[C@@H]2O)cc1`, the IC50 in the experiment on T-24 [3] was > 100 µg/mL and > 300 µM; in the experiment on 791T cell line [4], > 100 µg/mL and > 300 µM.

In the case of `O=C(O)[C@H]1O[C@@H](n2cc(F)c(=O)[nH]c2=O)C[C@@H]1O`, in the experiment with C170, the IC50 was 10 µg/mL and 41 µM.

Take `O=C(O)c1ccc(NC(=O)[C@H]2O[C@@H](n3cc(F)c(=O)[nH]c3=O)C[C@@H]2O)cc1`: the IC50 in the experiment with T-24 [5] was > 3 µg/mL and > 7.9 µM; in the experiment with T-24 [6], > 1 µg/mL and > 2.6 µM; with T-24 [1], 100 µg/mL and 263 µM; in the experiment on 791T cell line [7], > 3 µg/mL and > 7.9 µM; in the experiment on 791T cell line [8] it was > 1 µg/mL and > 2.6 µM; with 791T cell line [4] it was > 100 µg/mL and > 300 µM.

With `O=C(O)CCC(=O)NC[C@H]1O[C@@H](n2cc(F)c(=O)[nH]c2=O)C[C@@H]1O`, the IC50 in the experiment with T-24 [9] was 5.7 µg/mL and 16.6 µM; in the experiment on T-24 [1], 21 µg/mL and 62 µM; with 791T cell line [10], 0.4 µg/mL and 1.1 µM; in the experiment with 791T cell line [11], 7.1 µg/mL and 20.6 µM; in the experiment on T-24 [12], 0.4 µg/mL and 1.1 µM; in the experiment on 791T cell line [2] it was > 100 µg/mL and > 290 µM.

Consider `NC[C@H]1O[C@@H](n2cc(F)c(=O)[nH]c2=O)C[C@@H]1O`, for which the IC50 in the experiment on C170 is 26 µg/mL and 107 µM.

As to `O=c1[nH]c(=O)n([C@H]2C[C@H](O)[C@@H](CO)O2)cc1F` [FLOXURIDINE], the IC50 in the experiment on T-24 [1] is 1 µg/mL and 4.1 µM; in the experiment on C170, 0.1 µg/mL and 400 nM; in the experiment on 791T cell line [2] it was 0.8 µg/mL and 3.2 µM.

As to `O=C(O)/C=C/C(=O)NC[C@H]1O[C@@H](n2cc(F)c(=O)[nH]c2=O)C[C@@H]1O`, the IC50 in the experiment with 791T cell line [13] is greater than 10 µg/mL; in the experiment on T-24 [14], > 0.5 µg/mL and > 1.5 µM; with 791T cell line [15] it was 320 µM; with T-24 [16], > 10 µg/mL and > 30 µM; in the experiment with T-24 [1], 79 µg/mL and 231 µM; with 791T cell line [17] it was > 0.5 µg/mL and > 1.5 µM. Besides, the IC50 is 110 µg/mL (≈ 320 µM) in the experiment on 791T cell line [2] and greater than 30 µM in the experiment on 791T cell line [18].

On to `O=c1[nH]cc(F)c(=O)[nH]1` [FLUOROURACIL], for which the IC50 with T-24 [1] is 0.5 µg/mL and 4.1 µM; with C170, 0.3 µg/mL and 2 µM; in the experiment with 791T cell line [2] it was 0.7 µg/mL and 5.5 µM.

As for `CCCCNC(=O)/C=C/C(=O)NC[C@H]1O[C@@H](n2cc(F)c(=O)[nH]c2=O)C[C@@H]1O`, the IC50 with T-24 [1] was > 100 µg/mL and > 300 µM; in the experiment on 791T cell line [2], > 100 µg/mL and > 300 µM.
